This is one part of a sample in which hits are shown more often than they occur.
Lmaj promast = inhibitors of Leishmania major promastigote growth. Leishmania major promastigotes, resazurin fluorescence viability. 9% of 200,000 active. inhibition, % at 10 µM. AID 1063;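 further: promastigotes grown with compound for 44 hours at 28 °C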
Avidin bead fluor = compound fluoresces at 488/530 nm on avidin beads; compound fluorescence 488/530 nm, flow cytometry; hits give high values; 0.38% of 220,000 active; fluorescence (KMESF) at 10 µM; in the data active means fluorescence above about 47
PKD1 kinase inh = blocks activity of human protein kinase D1. AID 797. 0.056% of 200,000 active. Q15139. inhibition, % (test concentration not listed). PKD1 kinase fluorescence polarization assay
Target sequence (Q15139 whole entry, looked up): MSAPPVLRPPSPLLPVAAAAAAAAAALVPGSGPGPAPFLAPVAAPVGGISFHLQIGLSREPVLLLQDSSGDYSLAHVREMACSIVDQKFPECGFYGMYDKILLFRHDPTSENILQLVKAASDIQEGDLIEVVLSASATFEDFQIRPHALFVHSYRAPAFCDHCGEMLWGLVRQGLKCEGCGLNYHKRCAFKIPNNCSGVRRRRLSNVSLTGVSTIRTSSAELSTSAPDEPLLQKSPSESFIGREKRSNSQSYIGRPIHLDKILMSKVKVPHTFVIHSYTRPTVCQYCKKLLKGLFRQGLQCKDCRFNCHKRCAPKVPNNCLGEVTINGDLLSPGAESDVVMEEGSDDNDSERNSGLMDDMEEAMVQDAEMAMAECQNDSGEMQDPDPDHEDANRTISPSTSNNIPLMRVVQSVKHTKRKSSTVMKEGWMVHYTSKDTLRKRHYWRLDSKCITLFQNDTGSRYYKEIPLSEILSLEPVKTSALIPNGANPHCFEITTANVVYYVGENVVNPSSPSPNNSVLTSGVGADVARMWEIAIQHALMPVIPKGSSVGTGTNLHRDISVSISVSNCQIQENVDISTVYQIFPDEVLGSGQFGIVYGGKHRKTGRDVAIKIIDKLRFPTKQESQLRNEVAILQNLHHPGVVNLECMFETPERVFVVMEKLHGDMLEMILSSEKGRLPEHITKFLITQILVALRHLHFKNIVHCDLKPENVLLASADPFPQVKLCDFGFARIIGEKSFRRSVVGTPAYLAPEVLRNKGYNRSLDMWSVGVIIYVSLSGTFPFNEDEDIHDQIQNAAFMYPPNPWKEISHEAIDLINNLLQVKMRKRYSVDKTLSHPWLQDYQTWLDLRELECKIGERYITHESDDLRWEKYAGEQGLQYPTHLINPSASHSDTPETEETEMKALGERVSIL
ABCB1 inh = inhibitors of human ABCB1 transporter, ABCG2 counter-screen; P08183; CCRF-Adr cells, JC-1 efflux, flow cytometry; inhibition, % at 6.6 µM; 0.067% of 190,000 active; in the data active means inhibition above about 40%;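 further: 0% = vehicle and 100% = reference inhibitor; higher value means more JC-1 retained so stronger ABCB1 efflux block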
GSH bead fluor = GSH bead compound fluorescence profile; GSH beads flow cytometry, compound fluorescence 488/530 nm; hits give high values; fluorescence (KMESF) at 10 µM; 0.25% of 190,000 active; AID 1776; in the data active means fluorescence above about 89;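 further: glutathione beads carrying GST-tagged Bcl family fusion proteins plus one bare bead set; values are compound well signal with DMSO vehicle wells as background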
ABCG2 inh = blocks JC-1 efflux by human ABCG2 transporter. Q9UNQ0. IgMXP3 cells, flow cytometry. inhibition, % at 6.6 µM. 0.1% of 190,000 active. AID 1325;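 active means inhibition above 80%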;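 further: 0% = DMSO and 100% = nicardipine control wells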
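test system = two drug-resistant human cell lines, ABCG2 and ABCB1 | amount = 3 million cells/mL final, two lines in 1:1 ratio | reagent = JC-1 transporter substrate | doses = one concentration, 6.6 µM final | incubation = 10 min at 25 °C | signal = flow cytometric JC-1 green MFI at 530 nm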
L major 1uM = blocks Leishmania major promastigote growth at 1 uM, repeat screen; inhibition, % at 1 µM; shares compounds with Lmaj promast; 13% of 1,100 active; L. major promastigote growth, resazurin fluorescence, 48 h;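 active means inhibition above about 50% in both repeat tests, limit read from the data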
* = called active by the depositor; . = not tested or not shown; ! = not active in a repeat. Unless noted, no stated cut-off is given here; in the data, active means inhibition above about 50%; inactive means the rest.

SMILES	Lmaj promast	Avidin bead fluor	PKD1 kinase inh	ABCB1 inh	GSH bead fluor	ABCG2 inh	L major 1uM
COc1ccc(OC)c(/C=N/NC(=O)c2cc3c(OC)cccc3[nH]2)c1	.	6	.	.	.	.	.
Cn1c(CN2CCCC(C(=O)c3ccc4c(c3)OCO4)C2)nc2ccccc21 (stereo not given)	35	4	6	1	10	1	.
Cc1cc(C)c(C(=O)CSC2=NC(N)=C(C#N)C3(CCCCC3)C2C(N)=O)cc1C (stereo not given)	64*	11	-3	-1	37	18	-15
Cc1cccc(C)c1OCCOCCN1CCN(C)CC1	4	23	-11	0	23	3	.
CC1=CC2(O)OCCN(CCO)C2=CC1=O (stereo not given)	99*	16	-6	0	12	-1	-10
CC[n+]1c(/C=C/C=C/N(C(C)=O)c2ccccc2)sc2cc(OC)ccc21	88*	30	-23	4	6	14	29
O=C(CSc1nnc(SCc2cccc3ccccc23)s1)N=Nc1c(O)[nH]c2ccccc12	-7	10	-1	0	9	-3	.
Cc1c(NC(=S)N2CCN(c3ccc(F)cc3)CC2)c(=O)n(-c2ccccc2)n1C	0	11	3	0	15	3	.
COc1ccc2c(c1)OCC1=C2CCC2(C)C(=O)CC=C12 (stereo not given)	52*	25	-3	0	12	0	23
CCOc1ccc(N(CC(=O)NCc2ccccc2)S(=O)(=O)c2c(C)noc2C)cc1	1	7	-17	2	22	2	.
CCS(=O)(=O)c1nnnn1-c1ccccc1S(C)(=O)=O	54*	5	-9	0	12	2	0
Cc1ccc(-n2nc(-c3cccs3)cc2C(=O)NCC2CCCO2)c(C)c1 (stereo not given)	92*	12	1	1	24	2	-4
COc1cccc(CNC(=O)CCC2CCCN(C(=O)c3ccc(OC)c(F)c3)C2)c1 (stereo not given)	-5	10	-3	0	9	0	.
COc1ccc(C2=NCC(CSc3nnc(-c4ccc5c(c4)OCO5)o3)S2)cc1 (stereo not given)	88*	6	0	1	64	2	91*
O=C(Nc1ccc(Cl)cc1-c1nc2ccccc2s1)c1ccco1	-1	42	-4	0	12	1	.
CCSC1=C(C#N)C(c2cccc(OC)c2)CC(=O)N1 (stereo not given)	-4	9	-2	0	13	0	.
CCN(CC)CCOc1cc2c(nn1)Oc1ccccc1N2C	100*	6	0	.	17	.	9
Cc1nn(Cc2n[nH]c(=S)n2Cc2ccccc2)c(C)c1Cl	90*	8	-7	0	22	0	-11
CCOC(=O)c1ccccc1NC(=O)c1ccccc1N(C)S(C)(=O)=O	90*	14	-4	1	30	8	-3
CCS(=O)(=O)N1CCC(C(=O)N2CCN(Cc3ccccc3)CC2)CC1	0	10	-4	1	13	8	.
O=C(NCC1(c2ccccc2)CCCC1)c1ccccc1	2	3	-2	0	8	9	.
Cc1c(NC(=O)COC(=O)c2ccc(Br)o2)c(=O)n(-c2ccccc2)n1C	1	9	-5	0	16	-1	.
CN(C(=O)c1ccc2c(c1)SC1=NS(=O)(=O)CCN12)C(c1ccccc1)c1ccccc1	75*	12	-5	0	10	-5	-17
CCCCCCCCNC(CO)(CO)CO	.	6	.	.	.	.	.
Cn1c(O)c(C2=c3ccccc3=NC2=O)[nH]c1=S	-4	13	0	-1	9	2	.
SMILES	Lmaj promast	Avidin bead fluor	PKD1 kinase inh	ABCB1 inh	GSH bead fluor	ABCG2 inh	L major 1uM
CN(c1ccccc1)S(=O)(=O)c1cc(C(=O)N2CCN(c3ccccn3)CC2)ccc1Cl	90*	31	1	2	18	2	-1
COC(=O)[C@H](C)NC(=O)Nc1cc(Cl)ccc1C	-5	10	-11	0	10	1	.
O=C(CN1CCC(NC(=O)c2ccco2)CC1)Nc1ccccc1[N+](=O)[O-]	-1	8	4	2	9	2	.
NCCCCCc1nnc(SCc2cccc(Cl)c2)o1	98*	13	-1	0	24	0	-6
CC(/C=N/NC(=O)c1cc(-c2ccncc2)nc2ccccc12)=C\c1ccco1	89*	14	-1	4	27	19	19
CCCCCCc1cc2cc(C(=O)Nc3ccccc3)c(=O)oc2cc1O	86*	13	-20	0	6	-2	4
O=S1(=O)CCC(NC(=S)NC2CCS(=O)(=O)C2)C1 (stereo not given)	-2	3	-11	-1	16	-9	.
Cc1cc(Nc2cccc([N+](=O)[O-])c2)c2ccccc2n1	45	12	3	1	24	4	.
COc1ccccc1-n1cnc2c(c1=O)c1nc3ccccc3nc1n2-c1ccc(C)c(C)c1	97*	7	2	-1	8	-7	97*
O=C(Nc1ccccc1-c1nc2ccccc2s1)c1cccnc1	95*	11	4	.	8	9	6
CC(C)(C)C(=O)NNC(=O)c1cnccn1	.	8	.	.	.	.	.
CCOc1ccc(NS(=O)(=O)c2cc(Cl)ccc2OC)cc1	12	12	0	0	29	2	.
COc1cc2c(cc1NC(=O)COC(=O)CNS(=O)(=O)c1ccc(C)cc1)oc1ccccc12	0	7	8	0	11	7	.
Cc1ccc(-c2onc3ccc(C=O)cc23)cc1	81*	10	-1	1	23	4	-11
Cc1cccc(C(=O)/C=C2/c3ccccc3CC(C)(C)N2C)c1	21	9	8	0	48	4	.
CC(C)(C)c1nc(NC(=O)Nc2ccccc2)sc1Br	-4	9	-1	0	13	7	.
CCCCN1C2CCCC1CC(NC(=O)C1CCCCC1)C2 (stereo not given)	88*	6	5	0	15	-2	-8
COc1ccc(N2C3=[N+](CC2(C)O)c2ccccc2CC3)cc1 (stereo not given)	90*	9	-3	0	54	1	39
O=C(NC1CC1)c1cccc(Nc2ccc(-c3ccc4c(c3)OCCO4)nn2)c1	50*	24	-5	0	20	1	-15
COc1ccc2c(c1)C(=O)[C@@H](O)[C@H](c1ccc(OC)c(Br)c1)O2	98*	11	1	1	18	21	-58
O=C(O)CC1S/C(=N/N=C/C=C/c2ccccc2)NC1=O (stereo not given)	53*!	13	-5	0	9	3	-12
COc1ccc(C(C)=O)cc1COC(=O)c1c(C)noc1C	-4	13	9	1	7	6	.
CC(C)CNC(=O)c1cccc(NC(=O)Cc2ccc(Cl)cc2)c1	5	2	3	1	5	11	.
COc1ccc(-n2nnnc2S(=O)(=O)CC(=O)N2CCCCC2)cc1	93*	6	-5	-1	20	-2	19

Screening data (PubChem)
